How the values were obtained:
Kidney [1] = assay: Biodistribution in ddY mouse kidney at 1 uCi/100 uL, iv after 30 mins by gamma counting; format: ADME, organism-based; settings: in vivo, 0.5 h
Kidney [2] = assay: Biodistribution in ddY mouse kidney at 1 uCi/100 uL, iv after 120 mins by gamma counting; format: ADME, organism-based; settings: in vivo, 2 h
Method in brief: (§1)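 Normal female ddY mice (5 weeks, about 20 g; n = 4 per group) received radiotracer iv. Organs were removed and weighed at 2–120 min and counted in a γ-counter. Percent dose per gram of wet tissue was calculated against diluted aliquots of the injected material and reported as mean ± SD.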

Blood [3] = assay: Biodistribution in ddY mouse blood at 1 uCi/100 uL, iv after 30 mins by gamma counting; format: ADME, organism-based; settings: in vivo, 0.5 h; method in brief: as §1
Liver [4] = assay: Biodistribution in ddY mouse liver at 1 uCi/100 uL, iv after 60 mins by gamma counting; format: ADME, organism-based; settings: in vivo, 1 h
Heart [5] = assay: Biodistribution in ddY mouse heart at 1 uCi/100 uL, iv after 120 mins by gamma counting; format: ADME, organism-based; settings: in vivo, 2 h; method in brief: as §1
Spleen [6] = assay: Biodistribution in ddY mouse spleen at 1 uCi/100 uL, iv after 15 mins by gamma counting; format: ADME, organism-based; settings: in vivo, 0.25 h
Stomach [7] = assay: Biodistribution in ddY mouse stomach at 1 uCi/100 uL, iv after 2 mins by gamma counting; format: ADME, organism-based; settings: in vivo
Blood [8] = assay: Biodistribution in ddY mouse blood at 1 uCi/100 uL, iv after 60 mins by gamma counting; format: ADME, organism-based; settings: in vivo, 1 h; method in brief: as §1
Lung [9] = assay: Biodistribution in ddY mouse lung at 1 uCi/100 uL, iv after 30 mins by gamma counting; format: ADME, organism-based; settings: in vivo, 0.5 h
Liver [10] = assay: Biodistribution in ddY mouse liver at 1 uCi/100 uL, iv after 30 mins by gamma counting; format: ADME, organism-based; settings: in vivo, 0.5 h
Blood [11] = assay: Biodistribution in ddY mouse blood at 1 uCi/100 uL, iv after 2 mins by gamma counting; format: ADME, organism-based; settings: in vivo; method in brief: as §1
Spleen [12] = assay: Biodistribution in ddY mouse spleen at 1 uCi/100 uL, iv after 30 mins by gamma counting; format: ADME, organism-based; settings: in vivo, 0.5 h
Intestine [13] = assay: Biodistribution in ddY mouse intestine at 1 uCi/100 uL, iv after 60 mins by gamma counting; format: ADME, organism-based; settings: in vivo, 1 h; method in brief: as §1
Thyroid gland [14] = assay: Biodistribution in ddY mouse thyroid at 1 uCi/100 uL, iv after 60 mins by gamma counting; format: ADME, organism-based; settings: in vivo, 1 h
Thyroid gland [15] = assay: Biodistribution in ddY mouse thyroid at 1 uCi/100 uL, iv after 120 mins by gamma counting; format: ADME, organism-based; settings: in vivo, 2 h
Liver [16] = assay: Biodistribution in ddY mouse liver at 1 uCi/100 uL, iv after 120 mins by gamma counting; format: ADME, organism-based; settings: in vivo, 2 h
Brain [17] = assay: Biodistribution in ddY mouse brain at 1 uCi/100 uL, iv after 2 mins by gamma counting; format: ADME, organism-based; settings: in vivo; method in brief: as §1
Kidney [18] = assay: Biodistribution in ddY mouse kidney at 1 uCi/100 uL, iv after 2 mins by gamma counting; format: ADME, organism-based; settings: in vivo; method in brief: as §1
Stomach [19] = assay: Biodistribution in ddY mouse stomach at 1 uCi/100 uL, iv after 60 mins by gamma counting; format: ADME, organism-based; settings: in vivo, 1 h
Kidney [20] = assay: Biodistribution in ddY mouse kidney at 1 uCi/100 uL, iv after 15 mins by gamma counting; format: ADME, organism-based; settings: in vivo, 0.25 h; method in brief: as §1
Heart [21] = assay: Biodistribution in ddY mouse heart at 1 uCi/100 uL, iv after 60 mins by gamma counting; format: ADME, organism-based; settings: in vivo, 1 h; method in brief: as §1
Brain [22] = assay: Biodistribution in ddY mouse brain at 1 uCi/100 uL, iv after 60 mins by gamma counting; format: ADME, organism-based; settings: in vivo, 1 h; method in brief: as §1
Spleen [23] = assay: Biodistribution in ddY mouse spleen at 1 uCi/100 uL, iv after 60 mins by gamma counting; format: ADME, organism-based; settings: in vivo, 1 h
Brain [24] = assay: Biodistribution in ddY mouse brain at 1 uCi/100 uL, iv after 30 mins by gamma counting; format: ADME, organism-based; settings: in vivo, 0.5 h; method in brief: as §1
Intestine [25] = assay: Biodistribution in ddY mouse intestine at 1 uCi/100 uL, iv after 120 mins by gamma counting; format: ADME, organism-based; settings: in vivo, 2 h; method in brief: as §1
Stomach [26] = assay: Biodistribution in ddY mouse stomach at 1 uCi/100 uL, iv after 120 mins by gamma counting; format: ADME, organism-based; settings: in vivo, 2 h
Intestine [27] = assay: Biodistribution in ddY mouse intestine at 1 uCi/100 uL, iv after 15 mins by gamma counting; format: ADME, organism-based; settings: in vivo, 0.25 h; method in brief: as §1
Intestine [28] = assay: Biodistribution in ddY mouse intestine at 1 uCi/100 uL, iv after 2 mins by gamma counting; format: ADME, organism-based; settings: in vivo; method in brief: as §1
Brain [29] = assay: Biodistribution in ddY mouse brain at 1 uCi/100 uL, iv after 15 mins by gamma counting; format: ADME, organism-based; settings: in vivo, 0.25 h; method in brief: as §1
Heart [30] = assay: Biodistribution in ddY mouse heart at 1 uCi/100 uL, iv after 30 mins by gamma counting; format: ADME, organism-based; settings: in vivo, 0.5 h; method in brief: as §1
Stomach [31] = assay: Biodistribution in ddY mouse stomach at 1 uCi/100 uL, iv after 30 mins by gamma counting; format: ADME, organism-based; settings: in vivo, 0.5 h
Brain [32] = assay: Ratio of drug uptake in ddY mouse brain at 1 uCi/100 uL, iv after 2 mins to drug uptake in ddY mouse brain at 1 uCi/100 uL, iv after 60 mins; format: ADME, organism-based; settings: in vivo
Method in brief: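 Normal female ddY mice (5 weeks) received the radiotracer iv, and brain uptake (% ID/g, n = 4) was measured by gamma counting at 2 and 60 min. The index is brain uptake at 2 min divided by brain uptake at 60 min.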

Thyroid gland [33] = assay: Biodistribution in ddY mouse thyroid at 1 uCi/100 uL, iv after 30 mins by gamma counting; format: ADME, organism-based; settings: in vivo, 0.5 h
[34] = Partition coefficient, log D of the compound; format: physicochemical; settings: octanol/water
Method in brief: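 Radiotracer partitioned between n-octanol and PBS: vortexed 3 min at room temperature, centrifuged 5 min at 3000 rpm. Weighed samples of the octanol (100 μL) and buffer (500 μL) layers were counted. log D is the log of the ratio of counts per gram, octanol versus PBS.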

Stomach [35] = assay: Biodistribution in ddY mouse stomach at 1 uCi/100 uL, iv after 15 mins by gamma counting; format: ADME, organism-based; settings: in vivo, 0.25 h
Thyroid gland [36] = assay: Biodistribution in ddY mouse thyroid at 1 uCi/100 uL, iv after 2 mins by gamma counting; format: ADME, organism-based; settings: in vivo
Thyroid gland [37] = assay: Biodistribution in ddY mouse thyroid at 1 uCi/100 uL, iv after 15 mins by gamma counting; format: ADME, organism-based; settings: in vivo, 0.25 h
Brain [38] = assay: Biodistribution in ddY mouse brain at 1 uCi/100 uL, iv after 120 mins by gamma counting; format: ADME, organism-based; settings: in vivo, 2 h; method in brief: as §1
Liver [39] = assay: Biodistribution in ddY mouse liver at 1 uCi/100 uL, iv after 15 mins by gamma counting; format: ADME, organism-based; settings: in vivo, 0.25 h
Kidney [40] = assay: Biodistribution in ddY mouse kidney at 1 uCi/100 uL, iv after 60 mins by gamma counting; format: ADME, organism-based; settings: in vivo, 1 h
Spleen [41] = assay: Biodistribution in ddY mouse spleen at 1 uCi/100 uL, iv after 120 mins by gamma counting; format: ADME, organism-based; settings: in vivo, 2 h
Blood [42] = assay: Biodistribution in ddY mouse blood at 1 uCi/100 uL, iv after 120 mins by gamma counting; format: ADME, organism-based; settings: in vivo, 2 h; method in brief: as §1
Intestine [43] = assay: Biodistribution in ddY mouse intestine at 1 uCi/100 uL, iv after 30 mins by gamma counting; format: ADME, organism-based; settings: in vivo, 0.5 h; method in brief: as §1
Lung [44] = assay: Biodistribution in ddY mouse lung at 1 uCi/100 uL, iv after 120 mins by gamma counting; format: ADME, organism-based; settings: in vivo, 2 h
Lung [45] = assay: Biodistribution in ddY mouse lung at 1 uCi/100 uL, iv after 60 mins by gamma counting; format: ADME, organism-based; settings: in vivo, 1 h
Liver [46] = assay: Biodistribution in ddY mouse liver at 1 uCi/100 uL, iv after 2 mins by gamma counting; format: ADME, organism-based; settings: in vivo
Lung [47] = assay: Biodistribution in ddY mouse lung at 1 uCi/100 uL, iv after 2 mins by gamma counting; format: ADME, organism-based; settings: in vivo
Blood [48] = assay: Biodistribution in ddY mouse blood at 1 uCi/100 uL, iv after 15 mins by gamma counting; format: ADME, organism-based; settings: in vivo, 0.25 h; method in brief: as §1
Lung [49] = assay: Biodistribution in ddY mouse lung at 1 uCi/100 uL, iv after 15 mins by gamma counting; format: ADME, organism-based; settings: in vivo, 0.25 h
Heart [50] = assay: Biodistribution in ddY mouse heart at 1 uCi/100 uL, iv after 2 mins by gamma counting; format: ADME, organism-based; settings: in vivo; method in brief: as §1
Spleen [51] = assay: Biodistribution in ddY mouse spleen at 1 uCi/100 uL, iv after 2 mins by gamma counting; format: ADME, organism-based; settings: in vivo
Heart [52] = assay: Biodistribution in ddY mouse heart at 1 uCi/100 uL, iv after 15 mins by gamma counting; format: ADME, organism-based; settings: in vivo, 0.25 h; method in brief: as §1

Drug uptake (Kidney [1]): 15.63 % ID/g | Drug uptake (Kidney [2]): 8.55 % ID/g | Drug uptake (Blood [3]): 3.98 % ID/g | Drug uptake (Liver [4]): 11.54 % ID/g | Drug uptake (Heart [5]): 1.19 % ID/g | Drug uptake (Spleen [6]): 9.94 % ID/g | Drug uptake (Stomach [7]): 1.16 % ID/organ | Drug uptake (Blood [8]): 2.16 % ID/g | Drug uptake (Lung [9]): 6.91 % ID/g | Drug uptake (Liver [10]): 24.64 % ID/g | Drug uptake (Blood [11]): 11.62 % ID/g | Drug uptake (Spleen [12]): 12.26 % ID/g | Drug uptake (Intestine [13]): 7.68 % ID/g | Drug uptake (Thyroid gland [14]): 23.53 % ID/g | Drug uptake (Thyroid gland [15]): 32.22 % ID/g | Drug uptake (Liver [16]): 16.47 % ID/g | Drug uptake (Brain [17]): 1.59 % ID/g | Drug uptake (Kidney [18]): 15.86 % ID/g | Drug uptake (Stomach [19]): 0.61 % ID/organ | Drug uptake (Kidney [20]): 22.23 % ID/g | Drug uptake (Heart [21]): 1.03 % ID/g | Drug uptake (Brain [22]): 0.28 % ID/g | Drug uptake (Spleen [23]): 6.28 % ID/g | Drug uptake (Brain [24]): 0.63 % ID/g | Drug uptake (Intestine [25]): 17.65 % ID/g | Drug uptake (Stomach [26]): 0.77 % ID/organ | Drug uptake (Intestine [27]): 7.38 % ID/g | Drug uptake (Intestine [28]): 1.38 % ID/g | Drug uptake (Brain [29]): 1.11 % ID/g | Drug uptake (Heart [30]): 1.62 % ID/g | Drug uptake (Stomach [31]): 1.85 % ID/organ | Ratio (Brain [32]): 5.68 | Drug uptake (Thyroid gland [33]): 26.77 % ID/g | logD [34]: 3.66 | Drug uptake (Stomach [35]): 1.75 % ID/organ | Drug uptake (Thyroid gland [36]): 11.56 % ID/g | Drug uptake (Thyroid gland [37]): 14.93 % ID/g | Drug uptake (Brain [38]): 0.26 % ID/g | Drug uptake (Liver [39]): 32.8 % ID/g | Drug uptake (Kidney [40]): 7 % ID/g | Drug uptake (Spleen [41]): 7.34 % ID/g | Drug uptake (Blood [42]): 2.29 % ID/g | Drug uptake (Intestine [43]): 11.62 % ID/g | Drug uptake (Lung [44]): 3.35 % ID/g | Drug uptake (Lung [45]): 3.64 % ID/g | Drug uptake (Liver [46]): 44.64 % ID/g | Drug uptake (Lung [47]): 24.45 % ID/g | Drug uptake (Blood [48]): 6.58 % ID/g | Drug uptake (Lung [49]): 12.97 % ID/g | Drug uptake (Heart [50]): 6.42 % ID/g | Drug uptake (Spleen [51]): 11.59 % ID/g | Drug uptake (Heart [52]): 2.69 % ID/g
SMILES: CN(C)c1ccc(/C=C/C(=O)/C=C/c2ccc([125I])cc2)cc1
